Reference: ChEMBL document CHEMBL1177857, “Functionalized aurones as inducers of NAD(P)H:quinone oxidoreductase 1 that activate AhR/XRE and Nrf2/ARE signaling pathways: synthesis, evaluation and SAR” (Eur J Med Chem, 2010)

Assays:
[1] = Cytotoxicity against mouse Hepa-1c1c7 cells assessed as cell survival at 25 uM after 48 hrs by MTT assay; type: cell-based; conditions: read-out: Activity
In short: (§1)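 MTT (0.5 mg/ml) added for 3 h at 37 °C, formazan dissolved in DMSO and read at 590 nm. Survival (%) = (A treated − A blank)/(A untreated − A blank) × 100.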

[2] = Induction of NQO1 activity in mouse Hepa-1c1c7 cells at 25 uM after 48 hrs relative to control
[3] = Induction of NQO1 activity in mouse Hepa-1c1c7 cells at 5 uM after 48 hrs relative to control
[4] = Cytotoxicity against mouse Hepa-1c1c7 cells assessed as cell survival at 5 uM after 48 hrs by MTT assay; type: cell-based; conditions: read-out: Activity; in short: as §1

| SMILES | fold change (FC) [2] | fold change (FC) [3] | viability at 48 h, 25 µM [1] [%] | viability at 48 h, 5 µM [4] [%] |
| --- | --- | --- | --- | --- |
| N#Cc1ccc(/C=C2\Oc3cc(O)cc(O)c3C2=O)cc1 | 1.35 | 1.14 | 102 | 115 |
| O=C1/C(=C/c2cccc(O)c2)Oc2cc(O)cc(O)c21 | 1.58 | 1.6 | 106 | 111 |
| COc1cc(/C=C2\Oc3cc(O)cc(O)c3C2=O)cc(OC)c1OC | 1.6 | 1.47 | 94 | 99 |
| COc1cc(OC)c2c(c1)OC(=O)/C2=C\c1ccccc1O | 1.1 | 1.49 | 89 | 121 |
| O=C1/C(=C/c2cccc(Cl)c2)Oc2cc(O)cc(O)c21 | 1.71 | 1.45 | 86 | 96 |
| Cc1ccc(/C=C2\Oc3cc(O)cc(O)c3C2=O)cc1 | 1.49 | 1.38 | 95 | 103 |
| COc1cc(OC)c2c(c1)O/C(=C\c1ccc(C)cc1)C2=O | 1.34 | 1.34 | 93 | 89 |
| COc1cc(OC)c2c(c1)O/C(=C\c1ccc(N3CCN(C)CC3)cc1)C2=O | 1.4 | 1.25 | 89 | 93 |
| COc1cc(OC)c2c(c1)O/C(=C\c1ccc([N+](=O)[O-])cc1)C2=O | 1.6 | 1.61 | 88 | 88 |
| COc1cc(OC)c2c(c1)O/C(=C\c1ccc(C(F)(F)F)cc1)C2=O | 0.83 | 1.08 | 93 | 90 |
| O=C1/C(=C/c2ccccc2Cl)Oc2ccccc21 | 1.17 | 0.92 | 98 | 111 |
| COc1cc(OC)c2c(c1)O/C(=C\c1cccnc1)C2=O | 1.9 | 1.8 | 98 | 94 |
| COc1cc(OC)c2c(c1)OC(Cc1ccccc1)C2=O (configuration not stated) |  | 1.46 |  | 95 |
| COc1ccc(/C=C2\Oc3cc(OC)cc(OC)c3C2=O)cc1 [4,4',6-TRIMETHOXY-AURONE] | 0.91 | 1.06 | 87 | 93 |
| COc1cc(OC)c2c(c1)O/C(=C\c1ccc(C#N)cc1)C2=O | 1.37 | 1.36 | 95 | 91 |
| COc1cc(OC)c2c(c1)O/C(=C\c1ccc(O)cc1O)C2=O | 1.4 | 1.03 |  | 51 |
| COc1ccc(/C=C2\Oc3cc(O)cc(O)c3C2=O)cc1 | 0.82 | 1.15 | 114 | 109 |
| COc1cccc(/C=C2\Oc3cc(OC)cc(OC)c3C2=O)c1 | 1.59 | 0.91 | 103 | 100 |
| COc1cc(OC)c2c(c1)O/C(=C\c1ccc(O)cc1)C2=O | 1.29 | 1.18 | 89 | 94 |
| COc1cc(OC)c2c(c1)O/C(=C\c1ccc(Cl)cc1)C2=O |  | 2.13 |  | 93 |
| COc1ccccc1/C=C1\Oc2cc(O)cc(O)c2C1=O | 1.52 | 1.48 | 100 | 103 |
| COc1cc(OC)c2c(c1)O/C(=C\c1ccc(N(C)C)cc1)C2=O | 0.96 | 1.16 | 98 | 101 |
| O=C1/C(=C/c2ccc(O)cc2)Oc2cc(O)ccc21 |  |  | 98 | 100 |
| O=C1/C(=C/c2ccccc2)Oc2cc(O)cc(O)c21 | 1.3 | 1.39 | 100 | 110 |
| COc1cc(OC)c2c(c1)O/C(=C\c1ccccc1C)C2=O | 1.42 | 1.79 | 87 | 91 |
| O=C1/C(=C/c2ccc(Cl)cc2)Oc2cc(O)cc(O)c21 | 1.7 | 1.59 | 96 | 93 |
| COc1cc(OC)c2c(c1)O/C(=C\c1cnc3ccccc3c1)C2=O | 1.5 | 1.79 | 97 | 93 |

More lines, main results first:

| fold change (FC) [2] | fold change (FC) [3] | SMILES | viability at 48 h, 25 µM [1] [%] | viability at 48 h, 5 µM [4] [%] |
| --- | --- | --- | --- | --- |
| 0.9 | 1.59 | Cc1ccc(/C=C2\Oc3cc(O)ccc3C2=O)cc1 | 100 | 98 |
| 1.66 | 1.29 | O=C1/C(=C/c2cccc(O)c2)Oc2ccc(O)cc21 | 89 | 98 |
| 1.18 | 1.32 | O=C1/C(=C/c2ccc(Cl)cc2)Oc2ccc(O)cc21 |  |  |
| 1.9 | 1.42 | COc1cc(OC)c2c(c1)OC(=O)/C2=C\c1ccc(Cl)cc1 | 110 | 115 |
| 1.31 | 1.15 | N#Cc1ccc(/C=C2\Oc3cc(O)ccc3C2=O)cc1 | 90 | 94 |
| 1.71 | 1.35 | COc1ccc(/C=C2\C(=O)Oc3ccc(O)cc32)cc1 | 118 | 110 |
| 1.6 | 1.3 | O=C1Oc2ccc(O)cc2/C1=C/c1ccc(O)cc1 | 101 | 111 |
| 0.94 | 1.22 | O=C1/C(=C/c2ccc(O)cc2)Oc2ccc(O)cc21 |  |  |
| 1.83 | 1.64 | O=C1Oc2ccc(O)cc2/C1=C/c1cccc(O)c1 | 87 | 95 |
| 1.37 | 1.15 | O=C1Oc2ccc(O)cc2/C1=C/c1ccccc1 | 94 | 89 |
| 1.3 | 1.02 | O=C1/C(=C/c2ccccc2Cl)Oc2cc(O)ccc21 | 117 | 120 |
| 1.44 | 1.01 | COc1ccccc1/C=C1\C(=O)Oc2ccc(O)cc21 | 110 | 92 |
| 1.23 | 1.2 | O=C1Oc2ccc(O)cc2/C1=C/c1ccc(F)cc1 | 121 | 101 |
| 1.36 | 1.14 | Cc1ccc(/C=C2\Oc3ccc(O)cc3C2=O)cc1 |  |  |
| 0.61 | 0.46 | COc1ccccc1/C=C1\Oc2cc(O)ccc2C1=O | 96 | 95 |
| 1.3 | 1.02 | O=C1Oc2ccc(O)cc2/C1=C/c1ccccc1Cl | 87 | 93 |
| 1.32 | 1.14 | O=C1Oc2ccc(O)cc2/C1=C/c1cccc(F)c1 | 120 | 127 |
| 1.85 | 1.14 | O=C1/C(=C/c2ccccc2)Oc2cc(O)ccc21 | 110 | 115 |
| 1.71 | 1.33 | O=C1/C(=C/c2ccccc2Cl)Oc2ccc(O)cc21 | 94 | 98 |
|  | 2.28 | O=C1/C(=C/c2ccccc2)Oc2ccc(O)cc21 |  |  |
| 1.01 | 1.22 | COc1cccc(/C=C2\Oc3cc(O)ccc3C2=O)c1 | 84 | 85 |
| 1.18 | 1.19 | COc1cccc(/C=C2\Oc3ccc(O)cc3C2=O)c1 | 110 | 104 |
| 1.34 | 1.05 | O=C1Oc2ccc(O)cc2/C1=C/c1ccccc1F | 114 | 102 |
| 1.5 | 1.19 | COc1ccc(/C=C2\Oc3cc(O)ccc3C2=O)cc1 | 95 | 91 |
| 1.25 | 1.3 | N#Cc1ccc(/C=C2\Oc3ccc(O)cc3C2=O)cc1 |  |  |
| 1.17 | 1 | COc1ccc(/C=C2\Oc3ccc(O)cc3C2=O)cc1 |  |  |
